Sampled rows, rich in hits. Any-hit rate of the full collection: about 3.8%.
KCNK9 inh: KCNK9 potassium channel inhibitors, primary screen, HEK293 cells, thallium flux; Potassium channel subfamily K member 9 (Homo sapiens), Q9NPC2; FluxOR thallium flux fluorescence; hits give low values; B-score at 10 µM; hit rate 1.2% among 310,000;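 active means ratio B-score over 3 SD below the library mean, with starting fluorescence within 5 SD of its mean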;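 further: negative B-score means less thallium flux so channel inhibition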
KCNK3 inh: human KCNK3 channel inhibitors, primary screen, CHO cells, FluxOR thallium flux, B-score | AID 602410, 2012 | FluxOR fluorescence; hits give low values | Potassium channel subfamily K member 3 (Homo sapiens), O14649 | B-score at 10 µM | hit rate 0.84% among 340,000;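 active means B-score under library mean minus 4 SD, starting fluorescence ratio at most library mean plus 5 SD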;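 further: more negative B-score means stronger inhibition of thallium flux through KCNK3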
Target sequence (O14649 whole entry, looked up): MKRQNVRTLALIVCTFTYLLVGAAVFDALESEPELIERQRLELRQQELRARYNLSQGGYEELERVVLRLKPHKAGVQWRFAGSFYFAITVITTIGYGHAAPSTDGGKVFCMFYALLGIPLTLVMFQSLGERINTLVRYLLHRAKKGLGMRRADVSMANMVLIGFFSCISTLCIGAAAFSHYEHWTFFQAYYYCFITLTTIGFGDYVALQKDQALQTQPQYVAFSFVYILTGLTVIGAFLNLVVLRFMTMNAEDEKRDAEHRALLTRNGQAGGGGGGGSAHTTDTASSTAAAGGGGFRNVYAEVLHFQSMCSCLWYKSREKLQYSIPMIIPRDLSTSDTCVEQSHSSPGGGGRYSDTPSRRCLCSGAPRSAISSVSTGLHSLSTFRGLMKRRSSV
KCNQ1 pot: potentiators or activators of KCNQ1 channel, primary screen, cell-based, thallium flux, high-throughput. Potassium voltage-gated channel subfamily KQT member 1 (Homo sapiens), P51787. CHO-K1 KCNQ1, thallium flux FluxOR fluorescence; hits give high values. B-score at 10 µM. hit rate 0.35% among 310,000;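 active means fluorescence ratio B-score, a plate-corrected score, at least three library SD, with initial intensity B-score within 5 SD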
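Doses: Single concentration per compound, DMSO matched to controls | Test system: KCNQ1-transfected CHO-K1 cells | Timing: 90 min dye loading and 20 min compound exposure, both at room temperature | Measured by: Kinetic FluxOR thallium fluorescence, 10-s 1-Hz baseline, 110-s post-stimulus read | Medium: Assay buffer with matched DMSO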
KCNQ1 block: inhibitors of human KCNQ1 channel, primary screen, cell-based, thallium flux, high-throughput; CHO-K1 KCNQ1, FluxOR thallium flux fluorescence; hits give high values; hit rate 1.3% among 310,000; AID 2642, 2010; B-score at 10 µM; Potassium voltage-gated channel subfamily KQT member 1 (Homo sapiens), P51787;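 active means compounds whose thallium flux B-score, printed positive for inhibition, exceeds three library SD while starting fluorescence stays within three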;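 further: channel opened by potassium depolarization with thallium stimulus after 20 min compound exposure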
Kir21 inh: inhibitors of mouse Kir2.1 inward-rectifier potassium channel; Inward rectifier potassium channel 2 (Mus musculus), P35561; HEK293-Kir2.1, FluxOR thallium flux fluorescence; hits give low values; B-score at 10 µM; hit rate 0.85% among 310,000;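 active means fluorescence ratio B-score at or below minus 3 SD of library scores, with starting-brightness B-score within 2 SD, cut at about -4.2 in these data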;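 further: channel flux triggered by added potassium and thallium sulfate stimulus; B-score of peak minus minimum fluorescence over baseline after thallium stimulus; more negative B-score means stronger Kir2.1 block with less thallium influx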
hERG protect: hERG rescue from dofetilide block, primary screen, cell-based, CHO-hERG, FluxOR thallium flux, dofetilide IC70. dofetilide IC70 present. AID 1511, 2009. hit rate 0.51% among 310,000. activation (rescue from dofetilide block), less the hit threshold, % at 10 µM. Voltage-gated inwardly rectifying potassium channel KCNH2 (Homo sapiens), Q12809;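 active means activation above the mean of controls blocked by dofetilide plus 5 SD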;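 further: thallium influx through hERG after potassium depolarization seen as dye fluorescence rise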
KCNK9 block conf: KCNK9 potassium channel inhibitors, confirmation, HEK293 cells, thallium flux, duplicate; AID 492992, 2010; hit rate 43% among 4,900; shares compounds with KCNK9 inh; inhibition, % at 10 µM; FluxOR thallium flux fluorescence;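 active means thallium signal inhibited by more than 5 SD of the compound-free buffer control wells, on both duplicate plates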;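 further: 0% = assay buffer control wells without compound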
Kir2-1 spec: mouse Kir2.1 channel inhibition, confirmation, selectivity assay for KCNK9 modulator project, cell-based, HEK293, thallium flux. shares compounds with KCNK9 inh. inhibition, % at 10 µM. AID 492993, 2010. Kir2.1 cells, FluxOR thallium flux fluorescence. hit rate 4% among 4,900;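 active means thallium signal drop more than 5 SD beyond the mean of the no-compound control wells, seen in both duplicate plates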;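 further: signal is fluorescence rise after thallium addition divided by baseline fluorescence; plate controls were assay buffer only for no effect and full block by chlorpromazine control for full effect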
KCNK9 uninduced: thallium flux in non-induced HEK293 cells, confirmation, counter-screen for KCNK9 inhibitor project, cell-based, second counter screen, non-induced KCNK9-HEK293; shares compounds with KCNK9 inh; FluxOR thallium flux; inhibition, % at 10 µM; hit rate 40% among 4,900;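 active means thallium signal drop beyond 5 SD of the untreated control mean, on both duplicate plates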;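 further: plate controls were buffer only IC0 wells for no effect and SID17386958 at its maximal inhibitory level for full effect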
The depositor's hits bear a star; i = inactive; / = no result shown.

SMILES | KCNK9 inh | KCNK3 inh | KCNQ1 pot | KCNQ1 block | Kir21 inh | hERG protect | KCNK9 block conf | Kir2-1 spec | KCNK9 uninduced
CCCCCOC(=O)c1cc(=O)[nH]c2ccccc12 | i | i | i | i | -0.35 | -8.5 | / | / | /
O=C(NCCCN1CCN(c2ccccc2)CC1)Nc1ccccc1C(F)(F)F | i | i | i | i | -1.38 | -9.1 | / | / | /
Cc1cc2c(=O)n(CC(=O)NCC(=O)N3CCN(Cc4ccccc4)CC3)cnc2s1 | -11.2* | i | i | i | 0.75 | -6.1 | i | i | i
c1ccc(Cn2nnnc2C(c2cccs2)N2CCc3ccccc3C2)cc1 (configuration not stated) | -11.7* | i | i | i | -0.34 | -9.7 | i | i | 32.0%*
O=C(Nc1ccc([N+](=O)[O-])cc1Cl)c1cc(Cl)ccc1O | / | i | / | / | / | / | / | / | /
CSc1nnc(C)c(/C=C/Nc2ccc(F)cc2)n1 | i | i | i | i | -0.07 | -3.1 | / | / | /
COc1ccccc1CNC(=O)CSc1nc2c(oc3ccccc32)c(=O)n1CC1CCCO1 (configuration not stated) | i | i | i | i | 2.08 | -11.3 | / | / | /
C=CCOc1ccc(/C=C2\SC(=S)N(NS(=O)(=O)c3ccccc3)C2=O)cc1 | i | i | 15* | i | 3.34 | -3.8 | i | i | i
Cc1ccn2c(/C=N/OCc3cccc(F)c3)c(-c3ccc(Cl)cc3)nc2c1 | -8.4* | i | i | i | -0.67 | -15.7 | i | i | 33.0%*
N#CC1=C(N)SC(N)=C(C#N)C1c1c(Cl)cccc1Cl | i | i | i | i | 0.56 | -16.9 | / | / | /
O=C(COc1ccccc1[N+](=O)[O-])Nc1ccccc1N1CCCCC1 | i | i | i | i | 0.48 | -8.8 | / | / | /
COc1ccc(OC)c(Nc2cc(-c3ccccc3)nc(N)n2)c1 | -8.22* | / | i | i | 0.01 | -11.0 | 32.5%* | i | i
Cc1cc(/C=c2\sc3nc4ccccc4n3c2=O)c(C)n1-c1ccc(C(=O)O)cc1 | i | i | i | i | -2.51 | -31.3 | i | i | i
Cc1cc(/C=c2/sc3nc4ccccc4n3c2=O)c(C)n1-c1ccccn1 | i | i | i | i | -1.91 | -12.1 | / | / | /
Cc1ccc(CN(CC(O)COc2cccc3[nH]cc(C)c23)C(C)(C)C)cc1 (configuration not stated) | i | i | i | i | -1.86 | -7.0 | / | / | /
O=C(CSc1ncc(C(F)(F)F)cc1Cl)N1CCN(S(=O)(=O)c2ccc(Cl)cc2)CC1 | i | i | i | i | 1.68 | 3.0 | i | i | i
CC1=C([N+](=O)[O-])C(c2cccc(Br)c2)C2=C(N1)c1ccccc1C2=O (configuration not stated) | -8.37* | i | i | 10* | 0.48 | -11.3 | 53.5%* | i | 38.0%*
CCOc1ccccc1OCCCOc1ccc(C)cc1Cl | i | i | i | i | -1.65 | -11.3 | i | i | 32.0%*
CP(C)(=O)CCP(=O)(c1ccccc1)c1ccccc1 | i | i | i | i | -0.7 | -5.7 | / | / | /
CCCc1[nH]nc2c1C1(CCN(C(=O)OCc3ccccc3)CC1)C(C#N)=C(N)O2 | -9.69* | i | i | i | -0.44 | -8.8 | 32.5%* | i | i
Cc1ccccc1NC(=O)COC(=O)c1ccccc1SCC(=O)N1CCCC1 | i | i | i | i | -1.36 | -7.5 | / | / | /
Cc1cc(C)nc(N/C(=N\S(=O)(=O)Cc2ccccc2)Nc2ccccc2Br)n1 | -9.38* | i | i | i | 1.91 | -9.0 | 40.5%* | i | i
COc1ccc(N2CCCC2)c(NC(=O)COc2ccccc2Cl)c1 | i | i | i | i | -0.2 | -7.8 | / | / | /
COc1ccc(NC(=O)c2cc(-c3cccnc3)nc3c(C)c(C)ccc23)c(OC)c1 | i | i | i | i | 0.18 | -17.6 | i | i | i
O=C(COc1ccccc1C(=O)Nc1ccccc1)c1ccc(Br)cc1 | -9.55* | i | i | i | 0.47 | -11.9 | 35.0%* | i | i
SMILES | KCNK9 inh | KCNK3 inh | KCNQ1 pot | KCNQ1 block | Kir21 inh | hERG protect | KCNK9 block conf | Kir2-1 spec | KCNK9 uninduced
Cc1ccc(-c2csc(NC(=O)CSC3=NCCS3)n2)cc1 | i | i | i | i | -0.74 | -16.5 | i | i | i
Cc1cc(NC(=O)C2CCCO2)ccc1Br (configuration not stated) | i | i | i | i | 1.52 | -11.0 | / | / | /
COc1ccc(CCCc2nnc(SCC(=O)N/N=C\c3ccc(O)c(OC)c3)o2)cc1C | i | i | i | i | -0.98 | -8.0 | / | / | /
Cc1cc(NC(=O)/C=C/C(=O)N(CC(=O)NC2CCCC2)c2cccc3ccccc23)no1 | i | i | i | i | 2.41 | -10.7 | / | / | /
COc1cc(C2C(C#N)=C(N)Oc3cc(C)oc(=O)c32)cc(OC)c1OC (configuration not stated) | i | i | i | i | 0.66 | -2.7 | / | / | /
O=C(CN1c2cccc3cccc(c23)S1(=O)=O)Nc1ccccc1F | i | i | i | i | 0.98 | -2.8 | / | / | /
CCCN1CCCc2cc(CN(CCCN3CCOCC3)C(=O)Nc3ccc(OCC)cc3)ccc21 | i | i | i | i | 0.02 | -1.0 | i | i | i
CC[C@]12C(=O)N(C)C[C@H]([C@@H]3C(=O)N(C)C(=O)[C@@H]31)N2C(=O)c1ccc(Cl)cc1 | / | i | / | / | / | / | / | / | /
Cc1ccc(/C=N/NC(=O)CSc2nc3ccccc3n2Cc2ccccc2)o1 | i | i | i | i | -0.02 | -11.8 | / | / | /
CCN(CC)CCC=C(c1cccs1)c1cccs1 | / | i | / | / | / | / | / | / | /
O=C(CSc1nnc(SCc2ccccc2)s1)N/N=C/C=C\c1ccco1 | i | i | i | i | 0.32 | -4.8 | / | / | /
CN(C)CCCNC(=O)c1cc(C(=O)c2ccccc2)c[nH]1 | i | i | i | i | 1.04 | -3.1 | / | / | /

Screening data from PubChem BioAssay.
